Active and inactive are the calls of the source. The rule behind the calls is not given here.
What was measured:
Type in all cases: functional
[1] = system: Staphylococcus aureus; experiment: Antibacterial activity against Staphylococcus aureus assessed as growth inhibition at 5 ug/disc after 24 hrs by disc diffusion method; conditions: read-out: DIZ
Procedure, shortened: (§1)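 Disc diffusion: 100 µL of each bacterial culture (10^6 CFU/mL), grown 18 h in nutrient broth, spread onto meat peptone agar in Petri dishes. Compound-loaded discs applied. Plates incubated 24 h at 37 °C. Inhibition zone diameter measured in mm. Treatments replicated 3-5 times, reported as mean ± S.E.M.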

[2] = system: Staphylococcus aureus; experiment: Antibacterial activity against Staphylococcus aureus assessed as growth inhibition at 500 ug/disc after 24 hrs by disc diffusion method; conditions: for zone of inhibition at 500 µg/disc: read-out: DIZ
Procedure, shortened: (§2)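 Disc diffusion: 100 µL inoculum (10^6 CFU/mL, grown 18 h in nutrient broth) spread on meat peptone agar plates; discs applied and incubated 24 h at 37 °C. Inhibition zone diameters measured in mm; 3-5 replicates, mean ± S.E.M.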

[3] = system: Staphylococcus aureus; experiment: Antibacterial activity against Staphylococcus aureus assessed as growth inhibition at 50 ug/disc after 24 hrs by disc diffusion method; conditions: for zone of inhibition at 50 µg/disc: read-out: DIZ; procedure, shortened: as §1
[4] = system: Staphylococcus epidermidis; experiment: Antibacterial activity against Staphylococcus epidermidis assessed as growth inhibition at 5 ug/disc after 24 hrs by disc diffusion method; conditions: read-out: DIZ; procedure, shortened: as §2
[5] = system: Staphylococcus epidermidis; experiment: Antibacterial activity against Staphylococcus epidermidis assessed as growth inhibition at 50 ug/disc after 24 hrs by disc diffusion method; conditions: for zone of inhibition at 50 µg/disc: read-out: DIZ; procedure, shortened: as §1
[6] = system: Staphylococcus epidermidis; experiment: Antibacterial activity against Staphylococcus epidermidis assessed as growth inhibition at 500 ug/disc after 24 hrs by disc diffusion method; conditions: for zone of inhibition at 500 µg/disc: read-out: DIZ; procedure, shortened: as §1
[7] = system: Enterococcus faecalis; experiment: Antibacterial activity against Enterococcus faecalis assessed as growth inhibition at 5 ug/disc after 24 hrs by disc diffusion method; conditions: read-out: DIZ; procedure, shortened: as §2
[8] = system: Enterococcus faecalis; experiment: Antibacterial activity against Enterococcus faecalis assessed as growth inhibition at 50 ug/disc after 24 hrs by disc diffusion method; conditions: for zone of inhibition at 50 µg/disc: read-out: DIZ; procedure, shortened: as §1
[9] = system: Enterococcus faecalis; experiment: Antibacterial activity against Enterococcus faecalis assessed as growth inhibition at 500 ug/disc after 24 hrs by disc diffusion method; conditions: read-out: DIZ; procedure, shortened: as §1
[10] = system: Micrococcus luteus; experiment: Antibacterial activity against Micrococcus luteus assessed as growth inhibition at 5 ug/disc after 24 hrs by disc diffusion method; conditions: read-out: DIZ; procedure, shortened: as §2
[11] = system: Staphylococcus aureus; experiment: Antibacterial activity against Staphylococcus aureus assessed as growth inhibition at 25 ug/disc after 24 hrs by disc diffusion method; conditions: read-out: DIZ; procedure, shortened: as §1
[12] = system: Staphylococcus epidermidis; experiment: Antibacterial activity against Staphylococcus epidermidis assessed as growth inhibition at 25 ug/disc after 24 hrs by disc diffusion method; conditions: read-out: DIZ; procedure, shortened: as §1
[13] = system: Enterococcus faecalis; experiment: Antibacterial activity against Enterococcus faecalis assessed as growth inhibition at 25 ug/disc after 24 hrs by disc diffusion method; conditions: read-out: DIZ; procedure, shortened: as §1
[14] = system: Micrococcus luteus; experiment: Antibacterial activity against Micrococcus luteus assessed as growth inhibition at 25 ug/disc after 24 hrs by disc diffusion method; conditions: read-out: DIZ; procedure, shortened: as §1
[15] = system: Micrococcus luteus; experiment: Antibacterial activity against Micrococcus luteus assessed as growth inhibition at 50 ug/disc after 24 hrs by disc diffusion method; conditions: for zone of inhibition at 50 µg/disc: read-out: DIZ; procedure, shortened: as §1
[16] = system: Micrococcus luteus; experiment: Antibacterial activity against Micrococcus luteus assessed as growth inhibition at 500 ug/disc after 24 hrs by disc diffusion method; procedure, shortened: as §1

Structure (SMILES): CC1=C(C)[C@@H]2CC(=O)C3=C(C(=O)C(=O)[C@]4(C[C@@H]4C)[C@@H]3O)[C@@]2(C)CC1
- zone of inhibition at 5 µg/disc [1]: 12.9 mm
- zone of inhibition at 500 µg/disc [2]: 30.6 mm
- zone of inhibition at 50 µg/disc [3]: 22.6 mm
- zone of inhibition at 5 µg/disc [4]: 15.9 mm
- zone of inhibition at 50 µg/disc [5]: 24.1 mm
- zone of inhibition at 500 µg/disc [6]: 29.3 mm
- zone of inhibition at 5 µg/disc [7]: 23.2 mm
- zone of inhibition at 50 µg/disc [8]: 24 mm
- zone of inhibition at 500 µg/disc [9]: 28.7 mm
- zone of inhibition at 5 µg/disc [10]: 16.3 mm
- zone of inhibition at 25 µg/disc [11]: 21.5 mm
- zone of inhibition at 25 µg/disc [12]: 23.2 mm
- zone of inhibition at 25 µg/disc [13]: 22 mm
- zone of inhibition at 25 µg/disc [14]: 27.9 mm

Structure (SMILES): CC(C)c1cc2c(c(O)c1O)[C@@]1(C)CCCC(C)(C)[C@@H]1[C@@H](O)C2=O [6-ALPHA-HYDROXYDEMETHYL-CRYPTOJAPONOL]
- zone of inhibition at 500 µg/disc [2]: 22.5 mm
- zone of inhibition at 50 µg/disc [3]: 11 mm
- zone of inhibition at 5 µg/disc [4]: 21.2 mm
- zone of inhibition at 50 µg/disc [5]: 11.5 mm
- zone of inhibition at 5 µg/disc [7]: 20.2 mm
- zone of inhibition at 50 µg/disc [8]: 13.8 mm
- zone of inhibition at 5 µg/disc [10]: 17.7 mm
- zone of inhibition at 50 µg/disc [15]: 9.1 mm

Structure (SMILES): NC[C@H]1O[C@H](O[C@H]2[C@H](O)[C@@H](O[C@H]3O[C@H](CO)[C@@H](O)[C@H](N)[C@H]3O)[C@H](N)C[C@@H]2N)[C@H](O)[C@@H](O)[C@@H]1O [KANAMYCIN]
- zone of inhibition at 5 µg/disc [1]: 16.3 mm
- zone of inhibition at 5 µg/disc [4]: 20.5 mm
- zone of inhibition at 50 µg/disc [8]: 17.9 mm
- zone of inhibition at 5 µg/disc [10]: 16 mm

Structure (SMILES): CC(C)c1cc2c(c(O)c1O)[C@@]1(C)CCCC(C)(C)C1=C(O)C2=O [14-DEOXYCOLEON U]
- zone of inhibition at 500 µg/disc [2]: 17.8 mm
- zone of inhibition at 50 µg/disc [3]: 10.2 mm
- zone of inhibition at 50 µg/disc [5]: 10.2 mm
- zone of inhibition at 500 µg/disc [6]: 18.2 mm
- zone of inhibition at 50 µg/disc [8]: 10.5 mm
- zone of inhibition at 500 µg/disc [9]: 16.8 mm
- zone of inhibition at 50 µg/disc [15]: 9 mm
- zone of inhibition at 500 µg/disc ([16]; read-out: DIZ): 14.8 mm

Structure (SMILES): C[C@@H]1C[C@@]12C(=O)OC(=O)C1=C(C(=O)C[C@H]3C(C)(C)CCC[C@]13C)[C@H]2O
- growth inhibition (GI) [3]: inactive
- growth inhibition (GI) [5]: inactive
- growth inhibition (GI) [8]: inactive
- growth inhibition (GI) [15]: inactive

Structure (SMILES): C[C@H]1C[C@]12C(=O)OC(=O)C1=C(C(=O)C[C@H]3C(C)(C)CCC[C@]13C)[C@H]2O
- growth inhibition (GI) [2]: inactive
- growth inhibition (GI) [3]: inactive
- growth inhibition (GI) [5]: inactive
- growth inhibition (GI) [6]: inactive
- growth inhibition (GI) [8]: inactive
- zone of inhibition at 500 µg/disc [9]: 9.6 mm
- growth inhibition (GI) [15]: inactive
- growth inhibition (GI) [16]: inactive

Structure (SMILES): CC1=C(C)[C@@H]2CC(=O)C3=C(C(=O)OC(=O)[C@@]4(C[C@H]4C)[C@@H]3O)[C@@]2(C)CC1
- growth inhibition (GI) [3]: inactive
- growth inhibition (GI) [5]: inactive
- growth inhibition (GI) [8]: inactive
- growth inhibition (GI) [15]: inactive

Structure (SMILES): CC(C)c1cc2c(c(O)c1O)[C@@]1(C)CCCC(C)(C)[C@@H]1CC2=O [DEMETHYLCRYPTOJAPONOL]
- zone of inhibition at 500 µg/disc [2]: 15.8 mm
- zone of inhibition at 50 µg/disc [3]: 11.8 mm
- zone of inhibition at 5 µg/disc [4]: 16 mm
- zone of inhibition at 50 µg/disc [5]: 13.7 mm
- zone of inhibition at 5 µg/disc [7]: 15.2 mm
- zone of inhibition at 50 µg/disc [8]: 11.3 mm
- zone of inhibition at 5 µg/disc [10]: 13.5 mm
- zone of inhibition at 50 µg/disc [15]: 9 mm

Reference: ChEMBL document CHEMBL3425415, “An antibacterial ortho-quinone diterpenoid and its derivatives from Caryopteris mongolica” (2015)
